Assay results from ChEMBL document CHEMBL1136784, “Synthesis and biological evaluation of 14-alkoxymorphinans. 18. N-substituted 14-phenylpropyloxymorphinan-6-ones with unanticipated agonist properties: extending the scope of common structure-activity relationships” (J Med Chem, 2003).
Values joined by “and” are separate entries in the source; they are usually repeats but may differ in a detail not shown here. Equal values may be shown once.

How the values were obtained:
Mu-type opioid receptor = Mu-type opioid receptor (Rattus norvegicus, UniProt P33535); experiment: In vitro binding affinity at opioid receptor mu 1 was determined in C6 rat glioma cells using [3H]DAMGO; type: cell-based
[1] = molecular target: Delta-type opioid receptor (Rattus norvegicus, UniProt P33533); experiment: In vitro binding affinity at opioid receptor delta 1 was determined in C6 rat glioma cells using [3H]Ile5,6 deltorphin II; type: cell-based
[2] = Selectivity ratio was determined; parameters: reference not given here
[3] = In vivo antinociceptive activity was determined upon subcutaneous administration in the mouse tail-flick test; type: functional; conditions: sc
How it was run: (§1)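 Male ICR mice weighing 20-30 g, each animal tested only once. Drugs were given subcutaneously at a minimum of 3 doses, with 6-10 mice per dose. Assay procedures followed earlier published methods and their modifications.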

[4] = molecular target: Kappa-type opioid receptor (Homo sapiens, UniProt P41145); experiment: biochemical; type: cell-based, CHO
[5] = molecular target: Opioid receptors; mu and delta (Mus musculus) (UniProt P42866+P32300); experiment: In vivo antinociceptive activity was determined upon subcutaneous administration in the mouse paraphenylquinone writhing test; type: functional, organism-based; how it was run: as §1
Opioid receptors; mu and delta (Mus musculus), sequence (P32300 whole entry, looked up): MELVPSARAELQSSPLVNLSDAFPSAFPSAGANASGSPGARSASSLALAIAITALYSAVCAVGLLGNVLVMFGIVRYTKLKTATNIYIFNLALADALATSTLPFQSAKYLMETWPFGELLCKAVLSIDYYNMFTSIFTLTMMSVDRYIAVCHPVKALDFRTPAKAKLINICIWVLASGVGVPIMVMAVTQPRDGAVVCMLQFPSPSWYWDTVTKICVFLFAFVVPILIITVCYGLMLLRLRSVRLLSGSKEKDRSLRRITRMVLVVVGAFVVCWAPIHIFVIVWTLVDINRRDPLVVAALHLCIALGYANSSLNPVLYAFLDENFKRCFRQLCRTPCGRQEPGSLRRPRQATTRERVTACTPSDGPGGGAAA
Opioid receptors; mu and delta (Mus musculus), sequence (P42866 whole entry, looked up): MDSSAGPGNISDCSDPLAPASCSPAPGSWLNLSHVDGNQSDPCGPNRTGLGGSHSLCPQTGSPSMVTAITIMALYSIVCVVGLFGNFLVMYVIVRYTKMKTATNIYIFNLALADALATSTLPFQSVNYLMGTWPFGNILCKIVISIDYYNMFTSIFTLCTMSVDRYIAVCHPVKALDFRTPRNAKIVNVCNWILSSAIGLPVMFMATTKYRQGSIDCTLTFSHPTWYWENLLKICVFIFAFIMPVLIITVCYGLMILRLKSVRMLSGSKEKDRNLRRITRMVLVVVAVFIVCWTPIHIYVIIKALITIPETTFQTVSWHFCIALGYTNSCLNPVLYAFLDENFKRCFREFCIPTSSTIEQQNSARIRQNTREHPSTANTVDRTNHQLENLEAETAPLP

Kappa-type opioid receptor, sequence (P41145 whole entry): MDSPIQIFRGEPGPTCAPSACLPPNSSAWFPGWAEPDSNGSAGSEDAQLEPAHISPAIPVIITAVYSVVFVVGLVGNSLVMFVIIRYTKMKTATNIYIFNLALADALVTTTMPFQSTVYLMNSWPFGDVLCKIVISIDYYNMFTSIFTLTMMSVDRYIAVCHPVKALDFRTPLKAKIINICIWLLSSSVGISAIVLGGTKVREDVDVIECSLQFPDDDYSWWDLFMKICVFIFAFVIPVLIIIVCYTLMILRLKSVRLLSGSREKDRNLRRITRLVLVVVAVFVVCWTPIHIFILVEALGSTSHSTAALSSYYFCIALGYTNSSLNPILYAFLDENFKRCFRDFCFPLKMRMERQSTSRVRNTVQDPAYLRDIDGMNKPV
Mu-type opioid receptor, sequence (P33535 whole entry): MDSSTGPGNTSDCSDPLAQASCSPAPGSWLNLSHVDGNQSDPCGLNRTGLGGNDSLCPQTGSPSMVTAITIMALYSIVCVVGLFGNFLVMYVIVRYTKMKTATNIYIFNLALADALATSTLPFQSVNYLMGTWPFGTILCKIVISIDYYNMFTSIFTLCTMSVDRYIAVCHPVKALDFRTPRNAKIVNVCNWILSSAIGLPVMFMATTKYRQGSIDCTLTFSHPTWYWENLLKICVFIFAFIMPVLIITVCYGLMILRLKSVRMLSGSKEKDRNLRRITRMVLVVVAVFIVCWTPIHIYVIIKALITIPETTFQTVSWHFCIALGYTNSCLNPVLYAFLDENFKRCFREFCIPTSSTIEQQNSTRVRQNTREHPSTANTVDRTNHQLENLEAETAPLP
Delta-type opioid receptor, sequence (P33533 whole entry): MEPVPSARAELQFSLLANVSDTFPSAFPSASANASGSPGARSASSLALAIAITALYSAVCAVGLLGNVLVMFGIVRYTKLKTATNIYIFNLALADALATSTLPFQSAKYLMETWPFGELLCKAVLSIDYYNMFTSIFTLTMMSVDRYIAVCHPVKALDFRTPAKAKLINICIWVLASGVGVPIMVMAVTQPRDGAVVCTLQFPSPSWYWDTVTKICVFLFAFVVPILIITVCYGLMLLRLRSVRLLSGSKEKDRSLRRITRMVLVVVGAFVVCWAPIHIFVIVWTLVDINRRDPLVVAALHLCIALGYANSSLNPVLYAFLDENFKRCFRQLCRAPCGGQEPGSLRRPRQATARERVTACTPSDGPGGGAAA

Row | Structure (SMILES) | Ki (Mu-type opioid receptor) [nM] | Ki [1] [nM] | Ratio [2] | ED50 [3] [µg/kg] | Ki [4] [nM] | ED50 [5] [µg/kg]
1 | O=C1CC[C@@]2(OCCCc3ccccc3)[C@H]3Cc4ccc(O)c5c4[C@@]2(CCN3CC2CCC2)[C@H]1O5 | 0.25 | 0.46 | 1.96 and 1.84 | 8 | 0.49 | 
2 | COc1ccc2c3c1O[C@H]1C(=O)CC[C@@]4(OCCCc5ccccc5)[C@@H](C2)N(CCc2ccccc2)CC[C@]314 |  |  |  | 80 |  | 
3 | CCCN1CC[C@]23c4c5ccc(O)c4O[C@H]2C(=O)CC[C@@]3(OCCCc2ccccc2)[C@H]1C5 | 0.09 | 0.93 | 4.11 and 10.3 | 2 | 0.37 | 0.9
4 | C=CCN1CC[C@]23c4c5ccc(O)c4O[C@H]2C(=O)CC[C@@]3(OCCCc2ccccc2)[C@H]1C5 |  | 0.26 |  | 6 | 0.11 | 
5 | O=C1CC[C@@]2(OCCCc3ccccc3)[C@H]3Cc4ccc(O)c5c4[C@@]2(CCN3CC2CCCO2)[C@H]1O5 (stereo partly specified) | 0.2 | 0.09 | 0.4 and 0.45 | 7 | 0.08 | 2
6 | CO[C@@]12CCC(=O)[C@]3(C)Oc4c(O)ccc5c4[C@@]31CCN(C)[C@@H]2C5 | 0.023 | 40.9 |  | 30 | 304 | 9
7 | COc1ccc2c3c1O[C@H]1C(=O)CC[C@@]4(OCCCc5ccccc5)[C@@H](C2)N(CC2CCCO2)CC[C@]314 (stereo partly specified) | 3.8 | 6.2 |  | 760 | 61.4 | 
8 | CN1CC[C@]23c4c5ccc(O)c4O[C@H]2[C@@H](O)C=C[C@H]3[C@H]1C5 [MORPHINE] |  |  |  | 1900 |  | 400
9 | O=C1CC[C@@]2(OCCCc3ccccc3)[C@H]3Cc4ccc(O)c5c4[C@@]2(CCN3CCc2ccccc2)[C@H]1O5 |  |  |  | 110 |  | 
10 | O=C1CC[C@@]2(OCCCc3ccccc3)[C@H]3Cc4ccc(O)c5c4[C@@]2(CCN3CC2CC2)[C@H]1O5 |  |  |  | 3 | 0.41 | 6
